# PMI act satM6P = PMI (human) activation, high substrate; activation factor at 20 µM; P34949; 0.34% of 190,000 active; coupled PMI enzyme assay, resazurin fluorescence, 20 min; hits give high values; 1 = untreated enzyme, 0 = substrate-free blank; AID 1216;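 active = activation factor of 2 or more at 20 µM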
#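 test system = human PMI in coupled enzyme assay | medium = HEPES-buffered pH 7.4 with magnesium and detergent | also added = 1.0 mM mannose-6-phosphate substrate with 0.22 mM NADP+ | compound = 20 µM single dose | times = 20 min incubation at room temperature | measured by = resorufin fluorescence (Ex 544/Em 590 nm) from resazurin via diaphorase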
# PMI act = phosphomannose isomerase (human) activation | 0.005% of 190,000 active | purified human PMI, coupled resazurin fluorescence, 20 min; hits give high values; 1 = vehicle control, 0 substrate-free wells | activation factor at 20 µM | P34949;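 active = activation factor of 2 or more at 20 µM, relative to plate controls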
# WT yeast gro inh = growth inhibition of WT yeast, mitochondrial fusion screen; mitochondrial fusion phenotypic screen, WT strain; inhibition, % at 10 µM; 2.1% of 190,000 active; AID 1362; in the data active = inhibition above about 58%; tested in S. cerevisiae
# Lmaj promast = reduces viability of Leishmania major promastigotes | resazurin fluorescence viability | inhibition, % at 10 µM | 9% of 200,000 active; in the data active = inhibition above about 50%;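 also: promastigotes grown with compound for 44 hours at 28 °C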
# Rad51 HR inh = Rad51 (human) homologous recombination inhibition. Q06609. hRad51 DNA strand exchange, fluorescence dequenching. inhibition, % at 10 µM. 0.085% of 200,000 active;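 active = inhibition above 40% at the single screening dose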;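 also: 0% = DMSO control wells and 100% = blanks with heterologous ssDNA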
# Target sequence (Q06609 whole entry, looked up): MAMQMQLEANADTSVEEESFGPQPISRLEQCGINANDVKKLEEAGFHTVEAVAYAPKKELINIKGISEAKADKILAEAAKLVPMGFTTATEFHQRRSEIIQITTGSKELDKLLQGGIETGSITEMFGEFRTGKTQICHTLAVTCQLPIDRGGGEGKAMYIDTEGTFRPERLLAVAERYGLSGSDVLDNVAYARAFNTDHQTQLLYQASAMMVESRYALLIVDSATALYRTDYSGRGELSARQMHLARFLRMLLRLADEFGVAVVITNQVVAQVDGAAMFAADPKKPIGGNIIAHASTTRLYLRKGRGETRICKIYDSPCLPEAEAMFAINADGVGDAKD
#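 Read-out basis: percent inhibition relative to plate controls and blanks / Assay system: human Rad51 nucleoprotein filaments preassembled on unlabelled ssDNA / Timing: filaments 15 min 37 °C, then compound 30 min / Control set: per-plate controls and blanks / Technique: fluorescence dequenching at 485/520 nm / Compound: 10 µM final, single point / Also added: Fluorescein- and BHQ1-tagged 47-mer duplex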
# m-calpain inh = blocks pig calpain II enzyme activity | purified calpain II, fluorogenic peptide substrate, 30 min | inhibition, % at 16 µM | 0.37% of 220,000 active | AID 1236;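 active = inhibition above about 50%, limit read from the data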
# Starred values were filed as active, the others as inactive; / = not tested or not shown. In the library only some 9.8% were active in any assay of this set; here they are far more common.
SMILES,PMI act satM6P,PMI act,WT yeast gro inh,Lmaj promast,Rad51 HR inh,m-calpain inh
CC(Sc1nncs1)C(=O)NCC(=O)Nc1ccc(F)c(F)c1F (stereo not drawn),0.9,1,-11.6,-4.8,-0.2,-13.6
CCc1nc(N2CCC(C)CC2)c2oc3ccccc3c2n1,1.1,1,73.4*,5.8,/,-18.0
Cc1cccc(N2CCN(Cc3nc(-c4cccc(Cl)c4)oc3C)CC2)n1,/,/,62.1*,11.9,-1.3,-19.5
Cc1csc(/C(=N/OC(=O)c2ccco2)C(N)=O)n1,/,/,/,/,-20.0,4.0
CCCc1cc(C(N)=O)c(NC(=O)c2cc(C)on2)s1,1.1,1,53.1,54.9*,-4.7,5.6
CN1CCN(c2ccc(C(=O)NC3CCCCC3)cc2[N+](=O)[O-])CC1,1,1,-0.8,-2.6,2.2,12.3
C[C@@H]1CCC[C@@]2(O[C@H](CCO)C[C@H](O)[C@H]2O)O1,/,/,/,/,-6.3,/
Cc1cc(C)c(S(=O)(=O)/N=C2/C=C(SCC(=O)O)C(=O)c3ccccc32)cc1C,1.3,1.2,66.1*,99.9*,-47.4,-27.5
c1ccc(-c2ccccc2OCCOCCN2CCNCC2)cc1,0.9,0.8,-6.5,82.2*,1.6,-26.8
COc1ccc(C(=O)NC(=S)Nc2cc(C)ccn2)cc1[N+](=O)[O-],0.9,0.8,3.2,62.1*,2.5,26.6
CCOc1cnn(-c2cc(Oc3ccc(C)cc3)ncn2)c(=O)c1Cl,0.9,1,4.6,-2.1,-2.8,3.3
O=C(NC1CCCc2ccccc21)C1CCN(S(=O)(=O)c2ccccc2)CC1 (stereo not drawn),1,0.9,16.6,1.1,/,30.5
O=C(NCCCN1CCc2ccccc2C1)Nc1ccc(Cl)cc1,1,1,2.7,78.4*,-3.1,4.0
COc1ccc(C(=O)Nc2cc(C)on2)cc1[N+](=O)[O-],1.2,1.1,-6.9,2.5,0.5,-25.6
CCCCCCc1cc2cc(C(=O)NC)c(=N)oc2cc1O,0.8,0.9,22.8,57.6*,-183.1,/
CN1CCCN(Cc2nc(-c3ccc(Cl)cc3)no2)CC1,1,0.9,14.0,92.7*,-0.6,-0.7
O=C(CSc1nc2ccccc2c(=O)n1-c1ccccc1F)Nc1ccc2c(c1)CCC2,1,1,-10.0,98.5*,5.0,-53.5
Cn1c(N)c(C(=O)COC(=O)C2=NNC(=O)CC2)c(=O)n(C)c1=O,/,/,/,/,-9.8,-8.9
COc1cc(/C=C2\C(=O)N(c3ccc(S(N)(=O)=O)cc3)N=C2C)ccc1OC(=O)c1ccco1,1.4,1.3,7.3,-4.4,3.0,-90.3
Cc1ccccc1-n1nc2c(c1NC(=O)/C=C\c1ccc3c(c1)OCO3)CSC2,1,1,31.9,68.0*,/,-103.0
C[C@H](NC(=O)c1ccc(Cl)cc1)C(=O)NCCc1ccc(S(N)(=O)=O)cc1,1.1,1.1,0.3,-9.2,7.5,-11.0
Cc1cccc(-n2c(=S)[nH]c3c(oc4ccccc43)c2=O)c1,0.9,1,19.8,58.1*,-2.4,24.7
COc1ccc(S(=O)(=O)N(CC(=O)Nc2ccc(S(=O)(=O)N3CCOCC3)cc2)Cc2ccc(F)cc2)cc1,0.9,0.8,4.3,97.4*,-9.0,23.3
O=C(N/N=C/c1ccc([N+](=O)[O-])o1)c1ccncc1,/,/,/,/,16.0,22.7
CCCC(C)NCC(=O)Nc1ccccc1-c1ccccc1 (stereo not drawn),1,0.9,3.9,17.6,-0.3,7.2
Cc1ccc(NC(=O)CN(C)C(=O)Cn2ncc(Cl)c(Cl)c2=O)cc1,1.1,1.1,-8.1,73.5*,0.9,-83.0
O=C(c1ccccc1F)N1CCN(Cc2ccccc2F)CC1,1,0.9,11.5,-0.8,3.0,-15.2
CN(C)S(=O)(=O)c1cccc(NC(=O)Cc2ccc(Cl)cc2)c1,1,1.1,10.5,67.2*,-0.4,13.4
Cc1[nH]nc2c1C(C(C)C)C(C#N)=C(N)O2 (stereo not drawn),1,1.1,-9.7,42.9,-2.2,-0.2

# Compound activity (PubChem BioAssay)
